Data from ChEMBL document CHEMBL6134784, “Furoxan-piplartine hybrids as effective NO donors and ROS inducers in PC3 cancer cells: design, synthesis, and biological evaluation” (RSC Med Chem, 2024).
Active and inactive are the calls of the source. No cut-off for these calls is given here.

Tests used:
[1] = tested on: PC-3; experiment: Induction of DNA damage in human PC-3 cells assessed as increase in phosphorylated gamma-H2AX expression at 0.24 uM measured after 6 hrs by DAPI staining based confocal laser scanning microscopy; type: functional, cell-based
Outline: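 γ-H2AX immunostaining: PC3 on coverslips (1×10^5 cells), serum-starved 18 h, then treated (methods state 1 h; legend states 6 h); fixed 3.7% formaldehyde, permeabilized 0.25% Triton X-100, blocked 3% albumin, anti-phospho-H2A.X Ser139 (1:500) then Alexa Fluor 488 secondary, DAPI nuclei; confocal, 500 cells per slide, three experiments; UVC 20 min positive control.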

[2] = Cytotoxicity against human MCF-10A cells assessed as reduction in cell viability measured after 48 hrs by CCK-8 assay; type: toxicity, cell-based
Outline: (§1)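 CCK-8 viability: cells grown in RPMI-1640 with 10% FBS, 1×10^4 per well, attached 24 h, then medium replaced with fresh medium containing a range of compound concentrations for 48 h at 37 °C, 5% CO2. CCK-8 added 3 h, absorbance 450 nm; vehicle control set as 100%. IC50 by nonlinear regression, mean ± SD, at least two experiments in triplicate.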

[3] = tested on: OVCAR-3; experiment: Cytotoxicity against human OVCAR-3 cells assessed as reduction in cell viability measured after 48 hrs by CCK-8 assay; type: functional, cell-based; conditions: OVCAR-3, 48 h; outline: as §1
[4] = tested on: PC-3; experiment: Induction of nitric oxide production in human PC-3 cells assessed as nitrite level at 100 uM measured after 12 to 48 hrs by Griess assay; type: functional; conditions: time 12-48 hrs
Outline: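 PC3 cells were seeded at 1×10^4 per well and grown 24 h, then moved to serum-free RPMI with 100 μM compound for 12, 24 or 48 h at 37 °C. Supernatant was mixed with 1% sulfanilamide in 2.5% H3PO4 (10 min, dark), then 0.1% NED (10 min, 37 °C), and A540 was read. Nitrite was calculated from a NaNO2 curve (0–100 μM). Controls were DMSO and SNP 100 μM. Data from ≥3 independent experiments in triplicate, mean ± SD.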

[5] = Cytotoxicity against human PNT2 cells assessed as reduction in cell viability measured after 48 hrs by CCK-8 assay; type: toxicity, cell-based; outline: as §1
[6] = tested on: PC-3; experiment: Induction of apoptosis in human PC-3 cells assessed as effect on BAX gene expression at 0.24 uM measured after 3 hrs by qPCR analysis; type: functional, cell-based
Outline: (§2)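 Seeded 1×10^5 cells per well in 6-well plates; PC3 treated 3 h. Total RNA extracted, qPCR; each target normalized to reference gene (β-actin) by efficiency-corrected ΔΔCt (Pfaffl) against a control calibrator sample, efficiencies from amplification profiles. Mean ± SEM of four independent experiments.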

[7] = Selectivity index, ratio of IC50 for cytotoxicity against human PNT2 cells to IC50 for cytotoxicity against human PC-3 cells; type: toxicity, cell-based; conditions: PNT2 cells versus PC-3 cells, read-out: Ratio IC50
Outline: (§3)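 CCK-8 was added for 3 h and A450 read, with vehicle set as 100% viability. IC50 was fitted by nonlinear regression from ≥2 experiments in triplicate. SI = normal-cell IC50 divided by the matched cancer-cell IC50.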

[8] = Selectivity index, ratio of IC50 for cytotoxicity against human MCF-10A cells to IC50 for cytotoxicity against human MCF7 cells; type: toxicity, cell-based; conditions: MCF-10A cells versus MCF7 cells, read-out: Ratio IC50; outline: as §3
[9] = tested on: MCF7; experiment: Cytotoxicity against human MCF7 cells assessed as reduction in cell viability measured after 48 hrs by CCK-8 assay; type: functional, cell-based; conditions: MCF7, 48 h; outline: as §1
[10] = tested on: PC-3; experiment: Cytotoxicity against human PC-3 cells assessed as reduction in cell viability measured after 48 hrs by CCK-8 assay; type: functional, cell-based; conditions: PC-3, 48 h; outline: as §1
[11] = tested on: PC-3; experiment: Effect on NFE2L2 gene expression in human PC-3 cells at 0.05 uM measured after 3 hrs by qPCR analysis; type: functional, cell-based; outline: as §2
[12] = tested on: PC-3; experiment: Induction of morphological changes in human PC-3 cells assessed as cell rounding at 0.05 uM measured after 24 hrs in presence of antioxidant N-acetyl-L-cysteine by phase contrast microscopy; type: functional, cell-based
Outline: (§4)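 PC3 cells were seeded at 1×10^5 per well in 6-well plates and treated after 24 h, with or without 1 mM N-acetyl-L-cysteine. The same observation field was imaged by phase contrast microscopy at 1, 2, 3, 4 and 24 h. DMSO vehicle served as control.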

[13] = tested on: PC-3; experiment: Induction of ROS generation in human PC-3 cells at 0.05 uM measured after 30 mins by CellROX reagent based flow cytometry; type: functional, cell-based
Outline: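 PC3 seeded 1×10^5 per well in 6-well plates, after 24 h treated together with CellROX green (5 μM final) for 30 min at 37 °C; 0.1% DMSO negative control, 1 mM H2O2 positive control. Cells collected and CellROX-positive fraction measured by flow cytometry.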

[14] = tested on: PC-3; experiment: Induction of morphological changes in human PC-3 cells assessed as cell rounding at 0.05 uM measured after 24 hrs by phase contrast microscopy; type: functional, cell-based; outline: as §4
[15] = tested on: PC-3; experiment: Cell cycle arrest in human PC-3 cells assessed as up regulation of CDKN1A gene expression at 0.05 uM measured after 3 hrs by qPCR analysis; type: functional, cell-based; outline: as §2
[16] = tested on: PC-3; experiment: Induction of apoptosis in human PC-3 cells assessed as effect on BAX gene expression at 0.05 uM measured after 3 hrs by qPCR analysis; type: functional, cell-based; outline: as §2
[17] = tested on: PC-3; experiment: Induction of apoptosis in human PC-3 cells assessed as late apoptotic cells at 0.05 uM measured after 6 hrs by Alexa Fluor 488-annexin V/propidium iodide staining based flow cytometry (reference value: 3.37%); type: functional
[18] = tested on: PC-3; experiment: Cell cycle arrest in human PC-3 cells assessed as reduction in cell accumulation at G0/G1 phase in presence of antioxidant N-acetyl-L-cysteine at 0.05 uM measured after 3 hrs by propidium iodide staining based flow cytometry; type: functional
Outline: (§5)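 PC3 cells seeded 1×10^5 per well in 6-well plates, exposed 3 h, with or without 1 mM N-acetyl-L-cysteine pretreatment; vehicle 0.1% DMSO. Harvested with trypsin-EDTA, fixed in 75% ethanol in PBS at 4 °C for 30 min, stained 1 h with RNase (1.5 mg mL^-1) and propidium iodide (90 μg mL^-1); DNA content by flow cytometry. Phase fractions compared with control by ANOVA/Tukey.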

[19] = tested on: PC-3; experiment: Cell cycle arrest in human PC-3 cells assessed as reduction in cell accumulation at G0/G1 phase at 0.05 uM measured after 3 hrs by propidium iodide staining based flow cytometry; type: functional; outline: as §5
[20] = tested on: PC-3; experiment: Cytotoxicity against human PC-3 cells assessed as reduction in cell viability at 0.05 uM measured after 24 hrs by SRB assay; type: functional, cell-based
Outline: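 SRB assay: PC3 seeded 1×10^4 per well, after 24 h exposed 24 h at 37 °C, 5% CO2 with or without 1 mM N-acetyl-L-cysteine; vehicle 0.1% DMSO. Fixed with 15% TCA at 4 °C for 1 h, dried, stained 0.4% sulforhodamine B, dye solubilized in 10 mM Tris, absorbance 540 nm; ANOVA/Tukey.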

[21] = tested on: PC-3; experiment: Cell cycle arrest in human PC-3 cells assessed as increase in cell accumulation at G2/M phase in presence of antioxidant N-acetyl-L-cysteine at 0.05 uM measured after 3 hrs by propidium iodide staining based flow cytometry; type: functional; outline: as §5
[22] = tested on: PC-3; experiment: Cell cycle arrest in human PC-3 cells assessed as reduction in cell accumulation at S phase in presence of antioxidant N-acetyl-L-cysteine at 0.05 uM measured after 3 hrs by propidium iodide staining based flow cytometry; type: functional; outline: as §5

Row | SMILES | IC50 at 48 h [2] [nM] | IC50 [3] [nM] | Activity [4] [µM] | IC50 at 48 h [5] [nM] | selectivity ratio [7] | selectivity ratio [8] | IC50 [9] [nM] | IC50 [10] [nM] | other results
1 | COc1cc(/C=C/C(=O)N2CCC=CC2=O)cc(OC)c1OCCCOc1no[n+]([O-])c1S(=O)(=O)c1ccccc1 | 3500 | 400 | 23.5 | 17800 | 75.5 | 3 | 1200 | 240 | Activity [1]: Active; Activity [6]: inactive
2 | COc1cc(/C=C/C(=O)N2CCC=CC2=O)cc(OC)c1OCCCCCCCCCCCCOc1no[n+]([O-])c1S(=O)(=O)c1ccccc1 | 123000 | 120 | 23.5 | 14100 | 285 | 15.7 | 7900 | 50 | Activity [11]: Active; Activity [12]: inactive; Activity [13]: Active; Activity [14]: Active; Activity [15]: Active; Activity [16]: inactive; Activity [17]: 81.12%; Activity [18]: Active; Activity [19]: Active; Significant Reduction Observed; Activity [20]: Active; Activity [21]: Active; Activity [22]: Active
